How the values were obtained:
HCK = test: MIB washout assay; type: binding, Human; conditions: H23 cells, 1 μM 4h, MIB pulldown ratio SM1-71/SM1-71-R
AURKA [1] = target: T1, AURKA (Homo sapiens, UniProt O14965); test: MIB dose-dependent kinase inhibition assay; type: binding; conditions: read-out: IC50 in the MIB assay, H23 cell lysate, overnight 4°C
T1 sequence (O14965 1-403): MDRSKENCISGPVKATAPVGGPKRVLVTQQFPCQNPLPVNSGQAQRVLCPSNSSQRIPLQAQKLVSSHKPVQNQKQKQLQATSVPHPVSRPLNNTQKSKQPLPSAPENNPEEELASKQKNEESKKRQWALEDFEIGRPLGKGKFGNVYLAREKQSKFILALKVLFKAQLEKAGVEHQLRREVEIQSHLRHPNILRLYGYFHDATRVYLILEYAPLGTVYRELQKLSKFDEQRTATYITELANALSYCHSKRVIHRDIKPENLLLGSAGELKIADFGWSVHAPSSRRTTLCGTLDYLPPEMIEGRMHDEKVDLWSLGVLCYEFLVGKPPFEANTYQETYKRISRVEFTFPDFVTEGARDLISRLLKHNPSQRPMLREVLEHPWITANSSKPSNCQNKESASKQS

MAP3K11 = test: MIB washout assay; type: binding, Human; conditions: H23 cells, 1 μM 4h, MIB pulldown ratio SM1-71/SM1-71-R
43 recombinant kinases = test: thermal stability shift assay; type: binding; conditions: 21 of 43 recombinant kinases; protein 2 μM, inhibitor 10 μM
PIP5K1A = test: MIB washout assay; type: binding, Human; conditions: H23 cells, 1 μM 4h, MIB pulldown ratio SM1-71/SM1-71-R
YES1 [2] = target: T2, YES1 (Homo sapiens, UniProt P07947); test: MIB dose-dependent kinase inhibition assay; type: binding; conditions: read-out: IC50 in the MIB assay, H23 cell lysate, overnight 4°C
MAP3K1 = test: MIB washout assay; type: binding, Human; conditions: H23 cells, 1 μM 4h, 0h post-washout, MIB pulldown ratio SM1-71/SM1-71-R
MAP2K2 = MAP2K2 (Homo sapiens, UniProt P36507); test: mass shift assay; type: binding; conditions: incubated 4 and 24h
Procedure, shortened: (§1)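 Kinase protein at 0.12 mM in 10 mM HEPES pH 7.5, 500 mM NaCl, incubated with 0.2 mM test compound at 4°C for 4 h and 24 h. Samples were diluted in 0.1% formic acid and desalted on a C3 pre-column. ESI-TOF was run in positive mode at 120 V, and intact mass was obtained by deconvolution to detect the adduct.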

YES1 [3] = target: T2, YES1; test: MIB washout assay; type: binding; conditions: H23 cells, 1 μM 4h, MIB pulldown ratio SM1-71/SM1-71-R
DDR1 = test: MIB washout assay; type: binding, Human; conditions: H23 cells, 1 μM 4h, MIB pulldown ratio SM1-71/SM1-71-R
LIMK1 [4] = target: T3, LIMK1 (Homo sapiens, UniProt P53667); test: MIB washout assay; type: binding; conditions: H23 cells, 1 μM 4h, MIB pulldown ratio SM1-71/SM1-71-R
TGFBR2 = test: MIB washout assay; type: binding, Human; conditions: H23 cells, 1 μM 4h, MIB pulldown ratio SM1-71/SM1-71-R
CSNK1G1 = test: MIB washout assay; type: binding, Human; conditions: H23 cells, 1 μM 4h, MIB pulldown ratio SM1-71/SM1-71-R
AURKA [5] = target: T1, AURKA; test: MIB washout assay; type: binding
SRC = SRC (Homo sapiens, UniProt P12931); test: MIB washout assay; type: binding; conditions: H23 cells, 1 μM 4h, MIB pulldown ratio SM1-71/SM1-71-R
PKMYT1 = test: MIB washout assay; type: binding, Human; conditions: H23 cells, 1 μM 4h, MIB pulldown ratio SM1-71/SM1-71-R
GSK3B = GSK3B (Homo sapiens, UniProt P49841); test: mass shift assay; type: binding; conditions: incubated 4 and 24h
Procedure, shortened: as §1

CDK9 = test: MIB washout assay; type: binding, Human; conditions: H23 cells, 1 μM 4h, MIB pulldown ratio SM1-71/SM1-71-R
PIK3R4 = test: MIB washout assay; type: binding, Human; conditions: H23 cells, 1 μM 4h, MIB pulldown ratio SM1-71/SM1-71-R
MAPK1 = test: MIB washout assay; type: binding, Human; conditions: H23 cells, 1 μM 4h, MIB pulldown ratio SM1-71/SM1-71-R
MAP2K1 = MAP2K1 (Homo sapiens, UniProt Q02750); test: mass shift assay; type: binding; conditions: incubated 4 and 24h
Procedure, shortened: as §1

LIMK1 [6] = target: T3, LIMK1; test: MIB dose-dependent kinase inhibition assay; type: binding; conditions: read-out: IC50 in the MIB assay, H23 cell lysate, overnight 4°C
TGFBR1 = test: MIB washout assay; type: binding, Human; conditions: H23 cells, 1 μM 4h, MIB pulldown ratio SM1-71/SM1-71-R
TNIK = test: MIB washout assay; type: binding, Human; conditions: H23 cells, 1 μM 4h, MIB pulldown ratio SM1-71/SM1-71-R
EIF2AK3 = test: MIB washout assay; type: binding, Human; conditions: H23 cells, 1 μM 4h, MIB pulldown ratio SM1-71/SM1-71-R
IGF1R = test: MIB washout assay; type: binding, Human; conditions: H23 cells, 1 μM 4h, MIB pulldown ratio SM1-71/SM1-71-R

T3 sequence (P53667 whole entry): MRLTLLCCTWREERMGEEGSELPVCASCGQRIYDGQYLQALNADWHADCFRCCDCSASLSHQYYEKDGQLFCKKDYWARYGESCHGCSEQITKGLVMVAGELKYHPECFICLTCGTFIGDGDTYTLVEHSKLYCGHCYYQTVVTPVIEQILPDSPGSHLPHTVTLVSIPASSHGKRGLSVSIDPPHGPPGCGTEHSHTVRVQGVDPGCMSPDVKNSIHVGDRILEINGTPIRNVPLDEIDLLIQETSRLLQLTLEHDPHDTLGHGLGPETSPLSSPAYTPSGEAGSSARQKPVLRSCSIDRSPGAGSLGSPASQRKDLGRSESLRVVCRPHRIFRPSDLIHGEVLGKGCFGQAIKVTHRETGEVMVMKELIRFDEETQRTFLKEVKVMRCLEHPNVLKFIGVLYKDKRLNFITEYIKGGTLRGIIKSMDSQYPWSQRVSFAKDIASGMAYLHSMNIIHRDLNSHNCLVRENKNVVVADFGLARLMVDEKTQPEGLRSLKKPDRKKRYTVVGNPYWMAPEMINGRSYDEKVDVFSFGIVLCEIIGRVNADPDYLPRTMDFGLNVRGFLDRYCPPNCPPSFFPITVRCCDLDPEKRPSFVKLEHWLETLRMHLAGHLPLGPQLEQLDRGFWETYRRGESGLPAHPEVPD
T2 sequence (P07947 whole entry): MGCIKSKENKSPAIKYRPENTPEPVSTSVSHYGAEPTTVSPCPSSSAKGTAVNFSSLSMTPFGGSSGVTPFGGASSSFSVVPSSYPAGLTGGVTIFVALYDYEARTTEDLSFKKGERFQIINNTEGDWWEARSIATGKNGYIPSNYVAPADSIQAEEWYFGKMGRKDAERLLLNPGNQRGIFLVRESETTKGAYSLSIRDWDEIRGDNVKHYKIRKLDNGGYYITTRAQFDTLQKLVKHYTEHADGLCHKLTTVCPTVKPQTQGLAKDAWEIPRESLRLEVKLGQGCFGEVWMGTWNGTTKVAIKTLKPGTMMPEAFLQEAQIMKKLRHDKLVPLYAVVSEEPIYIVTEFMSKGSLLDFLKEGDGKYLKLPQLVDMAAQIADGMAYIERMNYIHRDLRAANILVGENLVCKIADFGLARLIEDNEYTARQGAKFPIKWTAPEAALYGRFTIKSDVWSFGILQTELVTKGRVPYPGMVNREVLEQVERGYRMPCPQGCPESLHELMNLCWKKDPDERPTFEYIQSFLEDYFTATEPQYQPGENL
Chain of SRC (P12931 whole entry): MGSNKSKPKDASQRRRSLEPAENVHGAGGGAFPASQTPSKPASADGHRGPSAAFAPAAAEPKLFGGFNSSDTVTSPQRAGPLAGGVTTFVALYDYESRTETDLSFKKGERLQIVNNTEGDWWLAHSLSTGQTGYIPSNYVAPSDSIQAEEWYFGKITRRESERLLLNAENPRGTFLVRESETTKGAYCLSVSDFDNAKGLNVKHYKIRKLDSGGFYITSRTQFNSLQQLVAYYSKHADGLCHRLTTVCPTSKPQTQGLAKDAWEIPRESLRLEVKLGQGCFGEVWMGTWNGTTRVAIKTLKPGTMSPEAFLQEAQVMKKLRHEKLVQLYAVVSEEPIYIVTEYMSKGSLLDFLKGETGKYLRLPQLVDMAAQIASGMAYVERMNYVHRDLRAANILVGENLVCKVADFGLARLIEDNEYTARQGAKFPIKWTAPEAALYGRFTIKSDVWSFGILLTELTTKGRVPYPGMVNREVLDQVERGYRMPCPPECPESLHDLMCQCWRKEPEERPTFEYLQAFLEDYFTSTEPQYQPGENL
Chain of MAP2K2 (P36507 whole entry, species assumed): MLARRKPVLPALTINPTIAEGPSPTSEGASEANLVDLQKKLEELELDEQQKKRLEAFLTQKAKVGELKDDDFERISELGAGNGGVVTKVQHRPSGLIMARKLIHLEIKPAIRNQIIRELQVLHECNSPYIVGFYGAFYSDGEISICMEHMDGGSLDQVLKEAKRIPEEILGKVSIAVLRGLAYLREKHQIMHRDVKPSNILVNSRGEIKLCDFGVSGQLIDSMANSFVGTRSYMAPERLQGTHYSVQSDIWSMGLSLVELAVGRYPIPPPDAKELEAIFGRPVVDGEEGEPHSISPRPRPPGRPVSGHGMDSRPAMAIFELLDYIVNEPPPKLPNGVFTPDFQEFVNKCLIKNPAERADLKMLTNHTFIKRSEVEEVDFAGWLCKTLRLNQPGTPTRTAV
Chain of GSK3B (P49841 whole entry, species assumed): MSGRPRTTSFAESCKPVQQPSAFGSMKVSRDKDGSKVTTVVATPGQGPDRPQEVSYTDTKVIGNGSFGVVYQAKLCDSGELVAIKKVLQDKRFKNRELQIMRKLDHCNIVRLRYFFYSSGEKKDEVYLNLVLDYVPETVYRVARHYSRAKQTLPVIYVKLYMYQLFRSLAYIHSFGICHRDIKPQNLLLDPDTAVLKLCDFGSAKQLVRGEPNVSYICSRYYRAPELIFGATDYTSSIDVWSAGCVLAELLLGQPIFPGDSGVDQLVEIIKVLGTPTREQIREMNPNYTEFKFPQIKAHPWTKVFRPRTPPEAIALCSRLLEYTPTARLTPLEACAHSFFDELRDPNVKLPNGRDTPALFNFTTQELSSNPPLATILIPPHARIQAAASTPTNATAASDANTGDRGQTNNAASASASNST
Chain of MAP2K1 (Q02750 whole entry, species assumed): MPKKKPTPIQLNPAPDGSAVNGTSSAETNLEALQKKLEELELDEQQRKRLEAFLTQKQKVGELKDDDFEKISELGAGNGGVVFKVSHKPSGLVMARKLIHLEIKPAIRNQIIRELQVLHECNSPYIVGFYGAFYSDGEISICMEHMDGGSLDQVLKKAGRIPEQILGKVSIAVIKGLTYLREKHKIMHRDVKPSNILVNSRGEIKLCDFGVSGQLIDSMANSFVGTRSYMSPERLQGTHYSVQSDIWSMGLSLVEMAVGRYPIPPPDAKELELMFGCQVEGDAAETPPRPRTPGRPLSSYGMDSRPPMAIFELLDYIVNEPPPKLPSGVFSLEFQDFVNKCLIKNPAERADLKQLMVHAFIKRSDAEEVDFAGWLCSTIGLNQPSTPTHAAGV

## C=CC(=O)Nc1ccccc1Nc1nc(Nc2ccc(N3CCN(C)CC3)cc2)ncc1Cl [SM1-71]
HCK; 0h post-washout
  BI-0h: 1.3
HCK; 6h post-washout
  BI-6h: 0.85
AURKA [1]
  IC50: < 10 nM
MAP3K11; 0h post-washout
  BI-0h: 0.6
MAP3K11; 6h post-washout
  BI-6h: 0.76
43 recombinant kinases
  ΔTm shifts: > 6 °C
PIP5K1A; 0h post-washout
  BI-0h: 0.56
PIP5K1A; 6h post-washout
  BI-6h: 0.75
YES1 [2]
  IC50: < 10 nM
MAP3K1
  BI-0h: 0.2
MAP2K2
  covalent adduct formation (mass shift): formed covalent adducts
YES1 [3]; 0h post-washout
  BI-0h: 0.21
YES1 [3]; 6h post-washout
  BI-6h: 0.1
DDR1; 0h post-washout
  BI-0h: 0.68
DDR1; 6h post-washout
  BI-6h: 0.59
LIMK1 [4]; 0h post-washout
  BI-0h: 0.21
LIMK1 [4]; 6h post-washout
  BI-6h: 0.23
TGFBR2; 0h post-washout
  BI-0h: 0.53
TGFBR2; 6h post-washout
  BI-6h: 0.6
CSNK1G1; 0h post-washout
  BI-0h: 0.55
CSNK1G1; 6h post-washout
  BI-6h: 0.81
AURKA [5]; H23 cells, 1 μM 4h, 0h post-washout, MIB pulldown ratio SM1-71/SM1-71-R
  BI-0h: 1.16
AURKA [5]; H23 cells, 1 μM 4h, 6h post-washout, MIB pulldown ratio SM1-71/SM1-71-R
  BI-6h: 2.38
AURKA [5]; class from BI 0h and 6h
  Binding: Strongly Reversible (BI0h,6h greater than 1 suggesting a strong preference for reversible mode of inhibition)
SRC; 0h post-washout
  BI-0h: 0.19
SRC; 6h post-washout
  BI-6h: 0.13
PKMYT1; 0h post-washout
  BI-0h: 0.47
PKMYT1; 6h post-washout
  BI-6h: 0.8
GSK3B
  covalent adduct formation (mass shift): formed covalent adducts
CDK9; 0h post-washout
  BI-0h: 0.46
CDK9; 6h post-washout
  BI-6h: 0.96
PIK3R4; 0h post-washout
  BI-0h: 0.36
PIK3R4; 6h post-washout
  BI-6h: 0.47
MAPK1; 0h post-washout
  BI-0h: 0.19
MAPK1; 6h post-washout
  BI-6h: 0.39
MAP2K1
  covalent adduct formation (mass shift): formed covalent adducts
LIMK1 [6]
  IC50: < 10 nM
TGFBR1; 0h post-washout
  BI-0h: 1.09
TGFBR1; 6h post-washout
  BI-6h: 0.8
TNIK; 0h post-washout
  BI-0h: 0.67
TNIK; 6h post-washout
  BI-6h: 0.74
EIF2AK3; 0h post-washout
  BI-0h: 0.8
EIF2AK3; 6h post-washout
  BI-6h: 0.66
IGF1R; 0h post-washout
  BI-0h: 0.45
IGF1R; 6h post-washout
  BI-6h: 0.64

— publication PMC6634314 (Cell chemical biology, 2019)
